# According to ChEMBL document CHEMBL1157663, “Acyclic nucleoside phosphonates with 5-azacytosine base moiety substituted in C-6 position” (Bioorg Med Chem, 2010):
# Active and inactive are the calls of the source. The rule behind the calls is not given here.
# Key:
# [1] = Cytotoxicity against human CEM cells; format: cell-based; conditions: CEM (CCRF-CEM) cells
# HEL = test: Cytostatic activity against HEL cells; format: ADME, cell-based; conditions: human
# Sindbis virus = test: Antiviral activity against Sindbis virus infected in african green monkey Vero cells at 20 ug/ml; format: functional, organism-based
# CCRF-CEM = test: Cytostatic activity against human CEM cells; format: cell-based
# Human alphaherpesvirus 1 = test: Antiviral activity against Herpes simplex virus 1 infected in HEL cells; format: functional, organism-based
# Method in brief: (§1)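 DNA-virus assay run in human embryonic lung (HEL) cell cultures.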
# Human alphaherpesvirus 2 = test: Antiviral activity against Herpes simplex virus 2 infected in HEL cells; format: functional, organism-based; method in brief: as §1
# Vero = test: Cytostatic activity against african green monkey Vero cells; format: ADME, cell-based; conditions: chlorocebus sabaeus
# [2] = test system: Human immunodeficiency virus 2; test: Antiviral activity against HIV2 infected in human CEM cells; format: functional, organism-based; conditions: CCRF-CEM
# Method in brief: (§2)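 Retroviral assay (HIV-1, HIV-2) run in human T-lymphocyte CEM cells.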
# [3] = test system: Human immunodeficiency virus 1; test: Antiviral activity against HIV1 infected in human CEM cells; format: functional, organism-based; conditions: CCRF-CEM; method in brief: as §2
# [4] = Cytotoxicity against HEL cells; format: cell-based; conditions: human
# [5] = Cytotoxicity against african green monkey Vero cells; format: cell-based; conditions: chlorocebus sabaeus
# Vaccinia virus = test: Ratio of compound EC50 to HPMP-5-azaC EC50 for Vaccinia virus infected in HEL cells; format: functional, Orthopoxvirus vaccinia
# Cowpox virus = test: Ratio of compound EC50 to HPMP-5-azaC EC50 for Cowpox virus infected in HEL cells; format: functional
# Human betaherpesvirus 6 = test: Antiviral activity against Human herpesvirus 6; format: functional, organism-based
# Human betaherpesvirus 5 = test: Antiviral activity against Human cytomegalovirus infected in HEL cells; format: functional, organism-based; conditions: Human betaherpesvirus 5, HEL; method in brief: as §1
# Human alphaherpesvirus 3 = test: Antiviral activity against Varicella zoster virus infected in HEL cells; format: functional, organism-based; conditions: Human alphaherpesvirus 3, HEL; method in brief: as §1
SMILES,CC50 [1] [µg/mL],Activity (HEL),Activity (Sindbis virus),Activity (CCRF-CEM),Activity (Human alphaherpesvirus 1),Activity (Human alphaherpesvirus 2),Activity (Vero),Activity [2],Activity [3],CC50 [4] [µg/mL],CC50 [5] [µg/mL],Ratio EC50 (Vaccinia virus),Ratio EC50 (Cowpox virus),EC50 (Human betaherpesvirus 6) [ng/mL],"EC50 (Human alphaherpesvirus 1; Human alphaherpesvirus 1, HEL) [ng/mL]","EC50 (Human alphaherpesvirus 2; Human alphaherpesvirus 2, HEL) [ng/mL]",EC50 (Human betaherpesvirus 5) [ng/mL],EC50 (Human alphaherpesvirus 3) [ng/mL]
Cc1nc(N)n(C[C@@H](CO)OCP(=O)(O)OC(C)C)c(=O)n1,> 100,Non-toxic,Active,Non-toxic,inactive,inactive,Non-toxic,inactive,inactive,> 100,> 100,–,–,–,–,–,–,–
Cc1nc(N)n(C[C@@H](CO)OCP(=O)(O)O)c(=O)n1,> 100,Non-toxic,inactive,Non-toxic,inactive,inactive,Non-toxic,inactive,inactive,> 100,> 100,–,–,–,–,–,–,–
Nc1nc(-c2ccccc2)n(C[C@@H](CO)OCP(=O)(O)O)c(=O)n1,> 100,Non-toxic,–,Non-toxic,inactive,inactive,Non-toxic,inactive,inactive,> 100,> 100,50,50,–,–,–,–,–
CCCCCCCCCCCCCCCCOCCOP1(=O)CO[C@@H](Cn2cnc(N)nc2=O)CO1 (stereo not given in full),> 100,Non-toxic,–,Non-toxic,–,–,Non-toxic,inactive,inactive,> 100,> 100,–,–,8,3,3,≤ 0.14,≤ 0.8
CCCCc1nc(N)nc(=O)n1C[C@@H](CO)OCP(=O)(O)O,> 100,Non-toxic,–,Non-toxic,inactive,inactive,Non-toxic,inactive,inactive,> 100,> 100,50,50,–,–,–,–,–
CCc1nc(N)nc(=O)n1C[C@@H](CO)OCP(=O)(O)O,> 100,Non-toxic,–,Non-toxic,inactive,inactive,Non-toxic,inactive,inactive,> 100,> 100,50,50,–,–,–,–,–
CCCc1nc(N)nc(=O)n1C[C@@H](CO)OCP(=O)(O)O,> 100,Non-toxic,–,Non-toxic,inactive,inactive,Non-toxic,inactive,inactive,> 100,> 100,50,50,–,–,–,–,–
Nc1ncnc(=O)n1C[C@@H](CO)OCP(=O)(O)O,> 100,Non-toxic,–,Non-toxic,inactive,inactive,Non-toxic,inactive,inactive,> 100,> 100,–,–,–,–,–,–,–
Cc1nc(N)nc(=O)n1C[C@@H](CO)OCP(=O)(O)O,> 100,Non-toxic,–,Non-toxic,inactive,inactive,Non-toxic,inactive,inactive,> 100,> 100,50,50,–,–,–,–,–
